# According to publication PMC6217710 (Pain Medicine: The Official Journal of the American Academy …, 2018):
# What was measured:
# healthy male subjects [1] = experiment: Laser-evoked potentials; type: in vivo, human
# Summary of the method: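 Crossover in 24 healthy CYP2D6 extensive/intermediate-metabolizer males: 4 double-blind, double-dummy single-dose periods with 6-day washouts. Back skin got topical 1% alcoholic capsaicin under occlusion for 25 min, then two CO2-laser rekindling sessions. Each session used ≥13 80-msec laser stimuli at the fixed individual pain-threshold intensity. Vertex EEG (Cz vs right mastoid, artifacts rejected) recorded predose and hourly to 8 h. Value is the N2-P2 amplitude difference vs placebo.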
# [2] = Plasma pharmacokinetics after single oral dose; type: in vivo; details: human, 150 mg
# healthy male subjects [3] = details: previous data in healthy subjects; cited from earlier work
# healthy male subjects [4] = experiment: Postlaser pain visual analog scale; type: in vivo, human; details: all subjects
# Summary of the method: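 Measured in the same capsaicin-pretreated back-skin sessions of the 4-period crossover (24 healthy males, double-blind, single doses, 6-day washout). Laser intensity was held at each subject's pain threshold, set on untreated skin during screening. After the laser stimuli, subjects rated pain on a 0–100 mm visual analog scale, expressed as %. Ratings were taken predose and hourly up to 8 h, compared against placebo.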
# healthy male subjects [5] = experiment: Safety and tolerability; type: in vivo, human
smiles,measurement,setting,value
"CC(C)C[C@H](CN)CC(=O)O [Pregabalin, pregabalin]",Difference in LEP N2-P2 PtP amplitudes,"healthy male subjects [1]; pregabalin 150 mg single dose vs placebo, all subjects (n = 24)",–3.30 μV
same,LEP N2-P2 PtP amplitude value,"healthy male subjects [1]; pregabalin 150 mg, overall, all subjects",26.7 μV
same,Tmax,[2],1.08 h
same,Cmax,"[2]; mean Cmax, pregabalin 150 mg single oral dose",3480 ng/mL
same,Reductions in PtP amplitudes of LEPs maintained postdose,healthy male subjects [3],more than six hours
same,Start of reductions in PtP amplitudes of LEPs,healthy male subjects [3],one to two hours postadministration
same,Difference in VAS pain,healthy male subjects [4]; pregabalin 150 mg vs placebo,–9.90%
same,VAS pain score,healthy male subjects [4]; pregabalin 150 mg,36.6%
same,Subjects who reported TEAEs,healthy male subjects [5]; during treatment with pregabalin 150 mg,50%
same,Any TEAE,healthy male subjects [5]; pregabalin 150 mg (n = 24),12 (50) No. (%)
same,Dizziness,healthy male subjects [5]; pregabalin 150 mg (n = 24),6 (25) No. (%)
same,Drug-related TEAE,healthy male subjects [5]; pregabalin 150 mg (n = 24),12 (50) No. (%)
same,Fatigue,healthy male subjects [5]; pregabalin 150 mg (n = 24),4 (17) No. (%)
same,Headache,healthy male subjects [5]; pregabalin 150 mg (n = 24),0 No. (%)
same,Nausea,healthy male subjects [5]; pregabalin 150 mg (n = 24),1 (4) No. (%)
same,Serious TEAE,healthy male subjects [5]; pregabalin 150 mg (n = 24),0 No. (%)
same,Somnolence,healthy male subjects [5]; pregabalin 150 mg (n = 24),1 (4) No. (%)
same,Vertigo,healthy male subjects [5]; pregabalin 150 mg (n = 24),3 (13) No. (%)
